Only some compounds are listed: those with a hit (about 0.79% of all), similar ones and a draw of the others.
bIAP inhibitor: intestinal alkaline phosphatase (bovine) inhibition. purified bovine IAP, CDP-star luminescence, 30 min. inhibition, % at 20 µM. 190,000 tested, under 10 active;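 active = over 50% inhibition of intestinal alkaline phosphatase at 20 µM in the single-dose screen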
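System: purified bovine intestinal alkaline phosphatase (IAP) enzyme; Input: IAP diluted 1/65,000,000 in the well; Measured by: CDP-star luminescence signal; Compound dosing: 20 µM single dose; Incubation: 30 min reaction at room temperature.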
bIAP activator: increases bovine intestinal alkaline phosphatase activity; purified bovine IAP, CDP-star luminescence, 30 min; stronger effect = higher value; fold of DMSO-control signal, blank-subtracted; activation factor at 20 µM; 0.17% of 200,000 active; AID 1016;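 active = activation factor of 2 or more at 20 µM, a signal rise over negative controls twice the positive control's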
hIAP activ: human IAP activation | P09923 | AID 2524 | activation factor at 10 µM | purified human IAP, CDP-Star luminescence, 30 min; stronger effect = higher value; 1 = vehicle-only enzyme, 0 = enzyme-free background | 0.16% of 330,000 active;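 active = activation factor of the enzyme at least 2-fold when tested at 20 µM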
Target sequence (P09923 whole entry, looked up): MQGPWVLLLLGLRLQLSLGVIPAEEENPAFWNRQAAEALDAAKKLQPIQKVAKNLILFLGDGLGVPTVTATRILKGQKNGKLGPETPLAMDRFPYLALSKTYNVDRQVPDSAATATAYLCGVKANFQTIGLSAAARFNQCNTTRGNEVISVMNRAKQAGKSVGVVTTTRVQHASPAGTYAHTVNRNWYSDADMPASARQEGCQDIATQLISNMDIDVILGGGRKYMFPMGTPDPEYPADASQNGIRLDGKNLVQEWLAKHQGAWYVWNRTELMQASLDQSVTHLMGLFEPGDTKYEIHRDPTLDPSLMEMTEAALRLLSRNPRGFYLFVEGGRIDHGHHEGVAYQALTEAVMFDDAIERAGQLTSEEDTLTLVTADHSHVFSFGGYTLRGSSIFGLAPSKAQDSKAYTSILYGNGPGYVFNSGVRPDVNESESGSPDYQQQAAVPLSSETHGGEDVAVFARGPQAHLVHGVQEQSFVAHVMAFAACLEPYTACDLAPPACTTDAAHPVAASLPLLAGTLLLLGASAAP
hIAP inh: human IAP inhibition; purified IAP, CDP-Star luminescence, 30 min; 0.12% of 330,000 active; P09923; AID 2544; inhibition, % at 10 µM;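 active = inhibition reaching a set limit with compound at 10 µM in the primary screen, cut at about 35% in these data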;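 also: plate controls were DMSO wells with enzyme for no effect and no-enzyme buffer wells for full effect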
mIAP inh: mouse IAP inhibition | inhibition, % at 10 µM | purified mouse IAP, CDP-Star luminescence, 30 min | 0.2% of 330,000 active | AID 2806;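 active = inhibition of at least 40% at 10 µM in the primary screen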;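 also: plate controls were DMSO with enzyme for no effect and no enzyme wells for full effect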
mIAP act: increases mouse intestinal alkaline phosphatase activity. muIAP, CDP-Star luminescence, 30 min; stronger effect = higher value; 1 = vehicle-only enzyme signal, 0 = enzyme-free wells. activation factor at 10 µM. 0.24% of 330,000 active. AID 2805;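 active = activation factor of at least 2 at 20 µM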
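Assay system: mouse IAP enzyme; Reagent: CDP-Star chemiluminescent phosphatase substrate; Compound: DMSO-dissolved test compounds; Incubation: 30 min, room temperature; Technique: luminescence from enzymatic CDP-Star hydrolysis; Controls: DMSO-only wells and no-enzyme negative control.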
hIAP act confirm: human IAP activation confirmation; activation (%Activity, negative = activation), % at 8.3 µM; 10% of 880 active; AID 434926; shares compounds with hIAP activ; purified IAP, CDP-Star luminescence, 30 min; stronger effect = lower value;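 active = at least twofold enzyme activation in any of six single-dose repeats, which the averaged readout prints as negative percent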
Active calls of the source: *; · = no result shown.

SMILES | bIAP inhibitor | bIAP activator | hIAP activ | hIAP inh | mIAP inh | mIAP act | hIAP act confirm
Cc1cc(C)cc(OCC(=O)NNC(=O)c2cc(C)[nH]n2)c1 | -20.6 | 1.2 | 2.07* | -106.9 | -5.5 | 1.05 | -94.6*
O=C(CCN1C(=O)/C(=C/c2ccccc2Cl)SC1=S)NNC(=O)c1ccccc1O | · | · | 2.08* | -108.4 | 26.9 | 0.731 | 62.3
Cn1ccnc1SCc1ccc(Cl)cc1Cl | · | · | 2.19* | -119.0 | -8.4 | 1.08 | 18.6
CC(=O)c1ccc(NC(=O)N2CCN(c3ccc(C)cc3)C(C)C2)cc1 (stereo not drawn) | 5.3 | 0.9 | 1.12 | -12.3 | -15.7 | 1.16 | ·
Cc1ccc(NS(=O)(=O)c2ccc(-c3cnc(C4CC4)o3)cc2)cc1 | · | · | 0.631 | 36.9* | 1.4 | 0.986 | -4.8
NC(=O)c1nc(-c2cccs2)nc2c1[nH]c(=O)n2-c1ccc(F)cc1 | -23.9 | 1.2 | 2.33* | -133.1 | -23.8 | 1.24 | -23.3
CCc1ccc(C2C(C#N)=C(N)SC(N)=C2C#N)s1 | 8.6 | 0.9 | 0.991 | 0.9 | 22.6 | 0.774 | ·
Cc1ccccc1NC(=O)CSc1nnnn1C | 2.1 | 1 | 1.06 | -6.5 | -8.4 | 1.08 | ·
O=C(Nc1cccc(-c2cccc(F)c2)c1)C1CCN(Cc2ccco2)CC1 | · | · | 2.29* | -128.9 | -11.8 | 1.12 | -8.9
CCc1ccc(NC(=O)c2n[nH]c(=O)c3ccccc23)cc1 | · | · | 1.17 | -17.3 | -8.8 | 1.09 | ·
Cc1ccc(CN2CCC(CNC(=O)Nc3ccccc3F)CC2)cc1 | · | · | 1.08 | -7.9 | -32.4 | 1.32 | ·
CC(C)c1ccc(NC(=O)COC(=O)C2=COCCO2)cc1 | 8.4 | 0.9 | 1.04 | -4.1 | -5.0 | 1.05 | ·
O=[N+]([O-])c1ccc(N2N=C(c3ccccc3)CC2c2ccccc2O)cc1 (stereo not drawn) | · | · | 0.624 | 37.6* | 19.3 | 0.807 | -50.3
Cc1cc(OCc2cc(C(=O)NC3CCC3)no2)cc(C)c1Cl | · | · | 0.612 | 38.8* | 2.1 | 0.979 | -3.4
CCOC(=O)C1CCN(CC(O)COc2ccc(C(=O)CC)cc2)CC1 (stereo not drawn) | -3.6 | 1 | 0.642 | 35.7* | -3.5 | 1.03 | -27.2
O=C(Nc1ccncc1)Nc1cccc(C(F)(F)F)c1 | · | · | 1.03 | -2.7 | -7.8 | 1.08 | ·
COc1cccc(-c2nc(CS(=O)(=O)CC(=O)Nc3cc(OC)ccc3OC)c(C)o2)c1 | · | · | 0.635 | 36.5* | 2.6 | 0.974 | 31.5
CCCCCC(=O)Cc1cc(O)cc2c1C(=O)Oc1cc(O)c(C(=O)O)c(CCCCC)c1O2 | · | · | 0.602 | 39.8* | 20.9 | 0.791 | -40.2
CCOC(=O)c1c(C)[nH]c(C(=O)NCc2ccccn2)c1C | · | · | 0.88 | 12.0 | 2.7 | 0.973 | ·
O=C(NNc1ncnc2c1cnn2-c1ccc(F)cc1)c1ccco1 | · | · | 2.63* | -163.3 | 1.3 | 0.987 | -47.2*
CCc1ccc(-c2cc(C(=O)N/N=C/c3ccccn3)[nH]n2)cc1 | -0.8 | 1 | 1.72 | -71.8 | -3.1 | 1.03 | ·
O=C(NCCCN1CCOCC1)C(=O)N/N=C/c1ccccc1O | · | · | 2* | -100.4 | -18.3 | 1.18 | 28.4
COc1ccc(NC(=O)Nc2cccc3ccccc23)cc1S(N)(=O)=O | · | · | 1.06 | -5.6 | -83.7 | 1.84 | ·
COc1ccc(NC(=O)CN(C)S(=O)(=O)c2ccc3c(c2)n(C)c(=O)c(=O)n3C)cc1 | · | · | 1.03 | -3.5 | 5.2 | 0.948 | ·
Cc1cc(C)cc(NC(=S)NC2CC3CCCC(C2)N3CC(C)C)c1 (stereo not drawn) | 14.6 | 0.9 | 1.11 | -10.7 | -38.2 | 1.38 | ·
SMILES | bIAP inhibitor | bIAP activator | hIAP activ | hIAP inh | mIAP inh | mIAP act | hIAP act confirm
Cc1ccc(/C=C(/C#N)c2nc(CCN3C(=O)c4ccccc4C3=O)cs2)cc1 | 12.3 | 0.9 | 1.87 | -87.0 | 8.3 | 0.917 | ·
NC1=NC(c2ccc(Br)cc2)n2c(nc3ccccc32)N1 (stereo not drawn) | -94.3 | 1.9 | 0.973 | 2.7 | -7.3 | 1.07 | ·
CCC(C)c1ccccc1N1CC(C(=O)NCCC2=CCCCC2)CC1=O (stereo not drawn) | · | · | 1.04 | -3.7 | -8.7 | 1.09 | ·
Cc1csc(N2CCCC2=O)n1 | -5.0 | 1.1 | 0.926 | 7.4 | 6.5 | 0.935 | ·
OC1(c2cccs2)CN(c2ccc(Br)cc2)C2=[N+]1CCCS2 (stereo not drawn) | · | · | 2.8* | -180.3 | 5.3 | 0.947 | 17.6
Cc1cccc(NC(=S)NC(=O)/C=C/c2ccco2)c1 | -1.7 | 1 | 1.21 | -20.8 | 17.1 | 0.829 | ·
Cc1nc(Nc2nc3c(c(=O)[nH]2)CCC3)nc2ccccc12 | · | · | 2.77* | -176.8 | 11.7 | 0.883 | -77.6*
Cc1ccc(N(C(=O)c2ccc(Br)o2)C2C=CS(=O)(=O)C2)cc1 (stereo not drawn) | 7.7 | 0.9 | 1.09 | -9.4 | -3.7 | 1.04 | ·
S=c1[nH]nc(-c2cc(-c3ccccc3)n[nH]2)n1/N=C/c1ccc(Cl)cc1 | · | · | 2.03* | -102.9 | 0.5 | 0.995 | 3.5
C#CCOCCOCCOCCNc1nc(N2CCN(C(=O)CCCCCCCCCCNC(=O)[C@H](CCCCN)n3cc(CCCC(=O)O)nn3)CC2)nc(N2CCN(C(=O)CCCCCCCCCCNC(=O)[C@@H]([C@H](C)O)n3cc(C)nn3)CC2)n1 | · | · | 1.05 | -4.7 | -19.0 | 1.19 | ·
Cc1cc(NC(=O)C(C)Oc2ccc(Cl)cc2Cl)n(-c2ccccc2)n1 (stereo not drawn) | -3.3 | 1 | 1.05 | -5.0 | 2.0 | 0.98 | ·
CCOc1ccccc1/C=C(\C#N)C(=O)NC1CC1 | · | · | 1.11 | -11.4 | -8.1 | 1.08 | ·
CC(NC(=O)C1CC1)C(c1cccs1)N1CCN(c2ccccc2)CC1 (stereo not drawn) | 9.2 | 0.9 | 0.928 | 7.2 | -8.5 | 1.08 | ·
Cc1cccn2c(=O)c3cc(C(=O)NC4CCCC4)c(=N)n(C4CCCCC4)c3nc12 | · | · | 0.643 | 35.7* | -8.4 | 1.08 | -122.2*
O=C(NCc1ccccn1)C(=O)N/N=C/c1ccccc1O | · | · | 2.98* | -198.1 | 3.7 | 0.963 | 2.6
CC1CCCCC1NC(=O)COC(=O)c1ccccc1NC(=O)c1ccco1 (stereo not drawn) | -12.4 | 1.1 | 0.185 | 81.5* | -1.6 | 1.02 | 2.8
Cc1ccc(C(=O)Nc2ncn[nH]2)cc1 | · | · | 2.12* | -111.9 | 3.2 | 0.968 | -8.4
N#CC1=C(S)N(c2ccccc2)C(c2ccc(-c3ccc(Cl)c(Cl)c3)o2)NC1=O (stereo not drawn) | · | · | 0.784 | 21.6 | 17.4 | 0.826 | ·
CCN(CC)c1ccc(S(=O)(=O)N2CCCCC2)cc1NC(=O)CN1C(=O)NC2(CCCC2)C1=O | · | · | 1.03 | -3.5 | -5.6 | 1.06 | ·
Cn1c(=O)[nH]c(=O)c2c1nc(NCCCO)n2Cc1ccc(F)cc1 | 4.1 | 1 | 1.13 | -13.0 | -3.7 | 1.04 | ·
O=C(N/N=C/c1ccccn1)c1cc(-c2ccc3ccccc3c2)n[nH]1 | 18.1 | 0.8 | 2.25* | -124.7 | 7.2 | 0.928 | -29.6
N#Cc1ccsc1NC(=O)CN1CCN(Cc2ccccc2)CC1 | -5.2 | 1.1 | 0.987 | 1.3 | 6.0 | 0.94 | ·
CC[C@]1(c2ccccc2OC)ON(c2ccccc2C(F)(F)F)C1=O | · | · | 0.995 | 0.5 | -0.3 | 1 | ·
O=C(c1ccco1)N(Cc1ccc(Cl)cc1)Cc1ccco1 | · | · | 0.62 | 38.0* | -2.1 | 1.02 | -43.1
CCN(CC)C(=O)COc1ccc(S(=O)(=O)N2CCOCC2)cc1 | 7.8 | 0.9 | 2.45* | -144.8 | -6.8 | 1.07 | -25.6
Cn1cc(CN2CCC(n3nccc3NC(=O)CCc3ccccc3)CC2)cn1 | · | · | 1.13 | -13.1 | -4.1 | 1.04 | ·

Assay outcomes (PubChem)
